Measured values gathered from unrelated publications.
Lines come from different studies, so protocols differ.
CDK2: Cyclin-dependent kinase 2 (CDK2, Homo sapiens, UniProt P24941)
CDK2 with cyclin E: Cyclin-dependent kinase 2, with cyclin E (CDK2, Homo sapiens, UniProt P24941)
CDK2 with cyclin A: Cyclin-dependent kinase 2, with cyclin A (CDK2, Homo sapiens, UniProt P24941)

With `C[C@H](c1ccnc(Nc2nc3ccc(-c4cc(N(C)C)ncn4)cc3[nH]2)c1)N1CCN(C(=O)CC(F)(F)F)CC1` the remaining binding was 100% (CDK2; cell-free assay; competition with immobilised ligand; 0.1 µM).
With `N#Cc1c(NC(=O)c2cccc3ccccc23)sc2c1CCCC2` the remaining signal was 89.1% (CDK2 with cyclin E; cell-free assay; 0.5 µM).
For `CCS(=O)(=O)c1cc2cc(C[C@@](O)(CC(C)(C)c3ccc(F)cc3C(N)=O)C(F)(F)F)[nH]c2cn1`, the remaining binding was 96% (CDK2; cell-free assay; competition with immobilised ligand; 1 µM).
`Cn1c2c(c3ccc(Cl)c(Cl)c31)C(C#N)C1(CCNCC1)NC2=O` (racemic) gave a ΔTm of 0.1 °C (CDK2; thermal stability; DSF; 10 µM).
The activity vs control of `CC(C)c1ccc(NC(=O)c2cccs2)c(-c2nc3ccccc3[nH]c2=O)c1` is reported as 98% (CDK2 with cyclin E; enzyme activity; inhibitor; 1 µM).
With `Cn1c2c(c3ccc(Cl)c(Cl)c31)C(C#N)C(C)(C)NC2=O` (centres unmarked) the ΔTm was 0.5 °C (CDK2; thermal stability; DSF; 10 µM).
With `N#CCCc1ccc2c(c1)-c1[nH]c3ccc([N+](=O)[O-])cc3c1CC(=O)N2` the remaining signal was 2.93% (CDK2 with cyclin A; cell-free assay; 0.5 µM).
With `Cn1c2c(Cl)c(Cl)ccc2c2cn[nH]c(=O)c21` the ΔTm was 0.6 °C (CDK2; thermal stability; DSF; 10 µM).
`CSc1cccnc1N1CCN(Cc2nc3ccccc3[nH]2)CC1` gave a remaining binding of 95% (CDK2; cell-free assay; competition with immobilised ligand; 1 µM).
The remaining activity of `O=C(Nc1cnn(-c2csc(C(=O)NC3COC3)c2)c1)Nc1c(F)cccc1Cl` is reported as 98.9% (Cyclin-dependent kinase 2, with cyclin E2 (CDK2, Homo sapiens, UniProt P24941); enzyme activity; inhibitor; 5 µM).
With `CC(C)[C@H](CO)Nc1nc(Nc2cccc(Cl)c2)c2ncn(C(C)C)c2n1` the remaining signal was 9.88% (CDK2 with cyclin E; cell-free assay; 0.5 µM).
For `Cc1cc(NC(=O)c2cccc3cc(-c4cccc5[nH]nc(N)c45)ccc23)ccc1F`, the activity vs control was 103% (CDK2 with cyclin E; enzyme activity; inhibitor; 0.1 µM).
With `CC1(C)NC(=O)c2[nH]c3c(Cl)c(Cl)ccc3c2C1C#N` (centres unmarked) the ΔTm was -0.3 °C (CDK2; thermal stability; DSF; 10 µM).
`O=C1NC(=O)c2cc(Nc3ccc(F)cc3)c(Nc3ccc(F)cc3)cc21` has a remaining signal of 95.3% (CDK2 with cyclin A; cell-free assay; 0.5 µM).
`O=C(Nc1cccnn1)N1CC(C/C=C/c2cncc(Oc3ccc(C(F)(F)F)cn3)n2)C1` gave a remaining binding of 100% (CDK2; cell-free assay; competition with immobilised ligand; 1 µM).
`O=C1Cc2c([nH]c3ccc([N+](=O)[O-])cc23)-c2ccccc2N1` gave a remaining signal of 8.37% (CDK2 with cyclin A; cell-free assay; 0.5 µM).
`COc1cc(/C=C/C(=O)CC(=O)/C=C/c2ccc(O)c(OC)c2)ccc1O` gave an activity vs control of 107% (CDK2 with cyclin A; enzyme activity; inhibitor; 1 µM).
With `Cc1ccc(NC(=O)c2ccc(C)c(C(F)(F)F)c2)cc1C#Cc1nn(C2CCC(O)CC2)c2ncnc(N)c12` (centres unmarked) the remaining signal was 102% (CDK2 with cyclin E; cell-free assay; 10 µM).
`Cn1c2c(Cl)c(Cl)ccc2c2cc(N)[nH]c(=O)c21` gave a ΔTm of 2.2 °C (CDK2; thermal stability; DSF; 10 µM).
The remaining binding of `C[C@H](NC(=O)c1cnc2n1[C@](C)(Cc1ccc(C#N)cc1)C(=O)N2c1cc(Cl)c(F)c(Cl)c1)C(=O)NC1(c2ccccn2)CC1` is reported as 100% (CDK2; cell-free assay; competition with immobilised ligand; 1 µM).
For `CS(=O)(=O)CCNCc1ccc(-c2ccc3ncnc(Nc4ccc(OCc5cccc(F)c5)c(Cl)c4)c3c2)o1`, the remaining signal was 98.8% (CDK2 with cyclin E; cell-free assay; 0.5 µM).
With `Cc1ccc(C(=O)NCc2ccsc2)cc1C#Cc1cn(C(C)C)c2ncnc(N)c12` the activity vs control was 108% (CDK2 with cyclin E; enzyme activity; inhibitor; 1 µM).
`O=C(N[C@H]1CCCCC/C=C\C2C[C@@]2(C(=O)O)NC(=O)[C@@H]2C[C@@H](Oc3ccncc3)CN2C1=O)OC1CCCC1` (some centres unmarked) gave a remaining binding of 87% (CDK2; binding; competition with immobilised ligand; 1 µM).
For `FC(F)(F)Oc1cccc(-c2cnc3ccc(-c4ccncc4)nn23)c1`, the activity vs control was 10% (CDK2 with cyclin A; enzyme activity; inhibitor; radiometric; 5 µM).
`O=C(Nc1cnn(-c2csc(C(=O)NC3COC3)c2)c1)Nc1ccccc1Cl` gave a remaining activity of 93.6% (CDK2 with cyclin A; enzyme activity; inhibitor; 5 µM).
With `CCC(=O)N[C@@H]1CC[C@H](C(=O)N(C)c2ccc(-c3nc4ccccc4o3)cc2)C1` the remaining binding was 100% (CDK2; cell-free assay; competition with immobilised ligand; 1 µM).
With `Cc1sc(C(=O)NC2COC2)cc1-n1cc(NC(=O)Nc2c(F)cccc2Cl)cn1` the remaining activity was 106% (CDK2 with cyclin E; enzyme activity; inhibitor; 10 µM).
`COc1cc2c(cc1OC)-c1[nH]nc(Nc3cccc(F)c3)c1C2` has a remaining signal of 88.6% (CDK2 with cyclin E; cell-free assay; 0.5 µM).
`Cn1c2c(c3ccc(Cl)c(Cl)c31)C(C#N)C1(CCOCC1)NC2=O` (centres unmarked) has a ΔTm of 0 °C (CDK2; thermal stability; DSF; 10 µM).
For `Cc1cc(-n2nc(Cc3cc(F)cc(C(F)(F)F)c3)nc2C)ccc1C(N)=O`, the remaining binding was 100% (CDK2; cell-free assay; competition with immobilised ligand; 1 µM).
`Cn1c2c(c3ccccc31)C(C#N)C(C)(C)NC2=O` (centres unmarked) gave a ΔTm of -0.1 °C (CDK2; thermal stability; DSF; 10 µM).
`COc1cc(OC)c(C=C2C(O)=Nc3ccccc32)c(OC)c1` has a remaining signal of 96.3% (CDK2 with cyclin A; cell-free assay; 0.5 µM).
